From ChEMBL document CHEMBL4354826, “Structure-Based Discovery of SD-36 as a Potent, Selective, and Efficacious PROTAC Degrader of STAT3 Protein” (J Med Chem, 2019) come the findings set out here.

Test [1] is filed under the species Homo sapiens. The test is described as follows: Selectivity index, ratio of protac activity at CRBN/STAT4 in human SUDHL1 cells to protac activity at CRBN/STAT3 in human SUDHL1 cells. Format: cell-based. Summed up:
(§1)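 SU-DHL-1 cells treated 18 h with compound at 0.01–10 μM, or controls at 10 μM. Immunoblotting used SDS–PAGE, PVDF transfer, 1 h block in 5% blocker/TBST, primary and secondary antibodies and chemiluminescence. Levels of other STAT family members compared with STAT3 to express degradation selectivity.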

For test [2], the target named is Protein cereblon/Signal transducer and activator of transcription 5B (Homo sapiens) (UniProt P51692+Q96SW2). Nature of the test: Protac activity at CRBN/STAT5B in human MOLM16 cells assessed as degradation of STAT5B at 0.01 to 10 uM incubated for 4 hrs by Western blot analysis. Format: cell-based. Summed up: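 Molm-16 cells treated 4 h with test compound at 0.01–10 μM, or control compounds at 10 μM. Lysates separated by SDS–PAGE, transferred to PVDF, blocked 1 h in 5% blocker/TBST, probed for each STAT protein, and detected by chemiluminescence.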
(A western blot detects proteins with antibodies after separation by electrophoresis.)

For test [3], the species on record is Homo sapiens. The test is described as follows: Selectivity index, ratio of protac activity at CRBN/STAT5A in human SUDHL1 cells to protac activity at CRBN/STAT3 in human SUDHL1 cells. Type of test: cell-based. Summed up:
as §1

In test [4] the target is Protein cereblon/Signal transducer and activator of transcription 6 (Homo sapiens) (UniProt P42226+Q96SW2). Nature of the test: Protac activity at CRBN/STAT6 in human SUDHL1 cells assessed as degradation of STAT6 at 0.01 to 10 uM incubated for 18 hrs by Western blot analysis. Format: cell-based. Summed up: (§2)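 SU-DHL-1 cells treated 18 h with test compound at 0.01–10 μM, or control compounds at 10 μM. Lysates separated by SDS–PAGE, transferred to PVDF, blocked 1 h in 5% blocker/TBST, probed for each STAT protein, and detected by chemiluminescence.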

The next test relates to Mus musculus. The test is described as follows: In vivo degradation of STAT3 in SCID mouse xenografted with MOLM-16 cells at 50 mg/kg, iv measured upto 1 hr by Western blot analysis relative to control. Format: functional. Summed up: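 SCID mice bearing subcutaneous Molm-16 tumors (3 × 10^6 cells in Matrigel; treated at ~150 mm3) given a single intravenous dose in 10% PEG400 + 90% PBS, or vehicle. Tumors harvested at time points. Lysates immunoblotted for total STAT3 and pSTAT3 Y705, compared with vehicle control.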

Test [5] is filed under the species Homo sapiens. Nature of the test: Selectivity index, ratio of protac activity at CRBN/STAT6 in human MOLM16 cells to protac activity at CRBN/STAT3 in human MOLM16 cells. Format: cell-based. In a few lines:
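Molm-16 cells treated 4 h with compound at 0.01–10 μM, or controls at 10 μM. Western blot of lysates: SDS–PAGE, PVDF, 1 h block in 5% blocker/TBST, primary and secondary antibodies, chemiluminescent detection. STAT1, -2, -4, -5A/B and -6 levels read against STAT3 to give degradation selectivity.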

The target of test [6] is T1, Signal transducer and activator of transcription 1-alpha/beta (Homo sapiens, UniProt P42224).
T1 sequence (P42224 whole entry): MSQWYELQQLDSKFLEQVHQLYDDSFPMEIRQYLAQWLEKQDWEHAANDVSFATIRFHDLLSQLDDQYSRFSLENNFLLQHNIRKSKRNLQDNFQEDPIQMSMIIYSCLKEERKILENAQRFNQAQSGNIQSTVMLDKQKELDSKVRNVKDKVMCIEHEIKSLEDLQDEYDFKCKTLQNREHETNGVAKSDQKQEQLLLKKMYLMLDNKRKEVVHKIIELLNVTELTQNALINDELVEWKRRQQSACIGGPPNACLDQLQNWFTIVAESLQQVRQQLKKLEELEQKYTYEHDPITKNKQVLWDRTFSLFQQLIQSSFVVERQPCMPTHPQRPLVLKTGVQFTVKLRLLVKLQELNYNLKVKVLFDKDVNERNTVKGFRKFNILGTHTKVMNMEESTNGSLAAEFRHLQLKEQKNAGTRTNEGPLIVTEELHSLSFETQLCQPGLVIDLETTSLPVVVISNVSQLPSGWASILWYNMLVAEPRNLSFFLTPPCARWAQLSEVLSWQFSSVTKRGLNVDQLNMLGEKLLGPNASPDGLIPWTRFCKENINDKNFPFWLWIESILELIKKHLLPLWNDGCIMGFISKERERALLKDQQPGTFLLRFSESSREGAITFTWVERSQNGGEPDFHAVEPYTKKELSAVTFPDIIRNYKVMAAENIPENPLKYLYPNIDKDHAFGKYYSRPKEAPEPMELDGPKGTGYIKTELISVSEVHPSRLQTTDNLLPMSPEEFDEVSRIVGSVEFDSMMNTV
The test is described as follows: Binding affinity to recombinant human His/SUMO-tagged STAT1 (132 to 713 residues) expressed in Escherichia coli Rosetta (DE3) incubated for 1 hr by fluorescence polarization assay. (In general: Polarisation of emitted light reports the rotation of a fluorescent probe.)

For test [7], the target named is Protein cereblon/Signal transducer and activator of transcription 5A (Homo sapiens) (UniProt P42229+Q96SW2). Nature of the test: Protac activity at CRBN/STAT5A in human SUDHL1 cells assessed as degradation of STAT5A at 0.01 to 10 uM incubated for 18 hrs by Western blot analysis. Format: cell-based. Summed up: as §2

Molecules are shown by their SMILES. The source made the active and inactive calls. The rule behind the calls is not given here.

Chain of Protein cereblon/Signal transducer and activator of transcription 5A (Homo sapiens) (P42229 whole entry, looked up): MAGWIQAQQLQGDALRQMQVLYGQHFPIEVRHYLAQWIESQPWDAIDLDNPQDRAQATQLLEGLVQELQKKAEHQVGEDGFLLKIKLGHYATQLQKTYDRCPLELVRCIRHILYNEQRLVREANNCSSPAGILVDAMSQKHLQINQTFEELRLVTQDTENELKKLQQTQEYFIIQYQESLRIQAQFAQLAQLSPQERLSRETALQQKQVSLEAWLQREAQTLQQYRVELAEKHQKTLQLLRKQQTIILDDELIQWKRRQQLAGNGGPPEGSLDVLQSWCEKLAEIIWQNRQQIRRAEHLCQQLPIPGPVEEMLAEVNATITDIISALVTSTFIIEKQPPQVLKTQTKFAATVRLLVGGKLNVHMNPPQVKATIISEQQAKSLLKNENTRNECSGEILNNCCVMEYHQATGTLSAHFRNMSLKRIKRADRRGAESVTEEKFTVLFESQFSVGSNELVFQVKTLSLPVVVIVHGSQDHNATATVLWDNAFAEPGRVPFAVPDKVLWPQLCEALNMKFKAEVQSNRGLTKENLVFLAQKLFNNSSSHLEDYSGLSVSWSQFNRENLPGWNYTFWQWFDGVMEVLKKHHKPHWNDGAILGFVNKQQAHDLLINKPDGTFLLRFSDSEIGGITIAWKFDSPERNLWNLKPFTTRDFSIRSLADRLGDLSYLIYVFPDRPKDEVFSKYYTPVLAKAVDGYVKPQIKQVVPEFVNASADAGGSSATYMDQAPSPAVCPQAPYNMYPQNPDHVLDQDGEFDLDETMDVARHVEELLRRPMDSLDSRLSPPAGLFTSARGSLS
Chain of Protein cereblon/Signal transducer and activator of transcription 5A (Homo sapiens) (Q96SW2 whole entry, looked up): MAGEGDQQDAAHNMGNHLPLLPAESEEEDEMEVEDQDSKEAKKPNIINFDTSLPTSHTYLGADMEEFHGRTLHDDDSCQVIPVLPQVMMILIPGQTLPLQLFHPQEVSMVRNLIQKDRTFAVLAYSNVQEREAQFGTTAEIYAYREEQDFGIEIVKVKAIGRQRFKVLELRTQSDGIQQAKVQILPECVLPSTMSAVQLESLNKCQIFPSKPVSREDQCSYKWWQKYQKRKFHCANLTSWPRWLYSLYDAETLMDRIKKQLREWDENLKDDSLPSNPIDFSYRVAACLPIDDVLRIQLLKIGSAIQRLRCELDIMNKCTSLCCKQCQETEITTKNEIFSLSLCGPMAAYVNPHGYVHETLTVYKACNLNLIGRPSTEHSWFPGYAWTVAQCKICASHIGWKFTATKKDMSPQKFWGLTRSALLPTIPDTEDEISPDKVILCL
Chain of Protein cereblon/Signal transducer and activator of transcription 5B (Homo sapiens) (P51692 whole entry, looked up): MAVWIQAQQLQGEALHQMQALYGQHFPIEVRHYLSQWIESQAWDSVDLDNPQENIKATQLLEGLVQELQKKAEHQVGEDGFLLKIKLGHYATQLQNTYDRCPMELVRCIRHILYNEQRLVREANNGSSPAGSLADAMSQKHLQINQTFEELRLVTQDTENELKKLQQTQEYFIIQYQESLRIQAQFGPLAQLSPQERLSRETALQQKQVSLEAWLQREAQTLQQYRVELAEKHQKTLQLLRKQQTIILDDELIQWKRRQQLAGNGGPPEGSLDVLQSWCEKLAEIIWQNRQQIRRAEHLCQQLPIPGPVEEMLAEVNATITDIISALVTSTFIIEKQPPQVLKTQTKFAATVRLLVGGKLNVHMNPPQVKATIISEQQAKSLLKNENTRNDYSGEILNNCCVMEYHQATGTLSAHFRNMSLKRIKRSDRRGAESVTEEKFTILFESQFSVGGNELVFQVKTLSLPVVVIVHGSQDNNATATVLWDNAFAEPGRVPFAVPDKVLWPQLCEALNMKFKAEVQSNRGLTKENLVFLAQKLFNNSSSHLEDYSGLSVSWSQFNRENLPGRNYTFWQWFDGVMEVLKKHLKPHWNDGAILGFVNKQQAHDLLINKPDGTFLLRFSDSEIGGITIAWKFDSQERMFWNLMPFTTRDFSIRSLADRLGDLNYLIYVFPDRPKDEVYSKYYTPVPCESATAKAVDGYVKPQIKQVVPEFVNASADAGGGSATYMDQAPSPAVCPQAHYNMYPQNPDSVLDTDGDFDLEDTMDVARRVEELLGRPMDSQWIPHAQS
Chain of Protein cereblon/Signal transducer and activator of transcription 5B (Homo sapiens) (Q96SW2 whole entry, looked up): as the sequence (Q96SW2 whole entry, looked up) above
Chain of Protein cereblon/Signal transducer and activator of transcription 6 (Homo sapiens) (P42226 2-847 limits assumed): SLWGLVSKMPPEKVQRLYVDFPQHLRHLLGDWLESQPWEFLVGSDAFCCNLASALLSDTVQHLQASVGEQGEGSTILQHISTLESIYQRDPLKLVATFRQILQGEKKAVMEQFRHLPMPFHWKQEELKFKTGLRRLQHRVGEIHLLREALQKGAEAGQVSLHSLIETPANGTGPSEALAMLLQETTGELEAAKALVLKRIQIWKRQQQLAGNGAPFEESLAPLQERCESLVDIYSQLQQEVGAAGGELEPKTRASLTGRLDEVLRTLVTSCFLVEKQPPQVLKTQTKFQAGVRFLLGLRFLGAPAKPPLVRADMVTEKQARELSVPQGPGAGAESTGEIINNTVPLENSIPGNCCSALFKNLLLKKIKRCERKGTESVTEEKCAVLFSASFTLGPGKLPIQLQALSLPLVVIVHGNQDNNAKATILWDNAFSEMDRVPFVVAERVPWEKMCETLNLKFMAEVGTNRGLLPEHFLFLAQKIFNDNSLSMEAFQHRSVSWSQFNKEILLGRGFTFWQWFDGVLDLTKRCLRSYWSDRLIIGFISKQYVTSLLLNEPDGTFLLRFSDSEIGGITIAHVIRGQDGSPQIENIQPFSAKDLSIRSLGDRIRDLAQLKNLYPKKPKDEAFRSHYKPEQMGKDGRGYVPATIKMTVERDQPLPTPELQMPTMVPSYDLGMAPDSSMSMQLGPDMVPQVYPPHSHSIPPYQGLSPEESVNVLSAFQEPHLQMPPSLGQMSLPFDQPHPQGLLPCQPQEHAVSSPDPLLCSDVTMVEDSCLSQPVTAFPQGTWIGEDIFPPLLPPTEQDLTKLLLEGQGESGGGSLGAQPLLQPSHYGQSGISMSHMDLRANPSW
Chain of Protein cereblon/Signal transducer and activator of transcription 6 (Homo sapiens) (Q96SW2 whole entry partner): as the sequence (Q96SW2 whole entry, looked up) above

In general, Kd refers to the constant that tells how readily two partners part at equilibrium. In the case of `NC(=O)CC[C@H](NC(=O)[C@@H]1CC[C@@H]2CCN(C(=O)CCCCCC#Cc3cccc4c3CN(C3CCC(=O)NC3=O)C4=O)C[C@H](NC(=O)c3cc4cc(C(F)(F)P(=O)(O)O)ccc4[nH]3)C(=O)N21)C(=O)NC(c1ccccc1)c1ccccc1` (stereo partly drawn), the Ratio in the test listed under Homo sapiens [1], in the test listed under Homo sapiens [3] and in the test listed under Homo sapiens [5] was above 100 each time. Moreover, the result in test [2], in test [4] and in test [7] was inactive. Further, the Activity with Mus musculus is above 95%. In test [6], the Kd stood at 1000 nM.
